Results reported in ChEMBL document CHEMBL3286362, “Farnesyltransferase inhibitors: CAAX mimetics based on different biaryl scaffolds” (Bioorg Med Chem Lett, 2014).
Active and inactive are the calls of the source. No cut-off for these calls is given here.

Biological target: T1, Protein farnesyltransferase (Homo sapiens, UniProt P49354+P49356)
Experiment: Inhibition of recombinant FTase (unknown origin) by spectrofluorimetric analysis
Assay type: protein-complex assay
With CSCC[C@H](NC(=O)c1ccc(NC(=O)Cc2csc(N)n2)cc1-c1ccoc1)C(=O)O the IC50 was 2.8 µM.
For CSCC[C@H](NC(=O)c1ccc(OCC2COc3ccccc3O2)cc1-c1ccsc1)C(=O)O (stereo not given in full), the IC50 was 5 µM.

Organism: Rattus norvegicus
Experiment: (§1) Growth inhibition of RASMC after 72 hrs by Coulter counting analysis
Assay type: functional
Method in brief: (§2)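 Proliferation of cultured rat aortic smooth muscle cells, with test agents given as isopropyl esters to aid membrane permeability; IC50 values derived.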
For CSCC[C@H](NC(=O)c1ccc(OCC2COc3ccccc3O2)cc1-c1ccsc1)C(=O)OC(C)C (stereo not given in full), the “growth inhibition (GI)” value was “inactive”.
In the case of CSCC[C@H](NC(=O)c1ccc(NC(=O)Cc2csc(N)n2)cc1-c1ccoc1)C(=O)OC(C)C, the “growth inhibition (GI)” value is reported as “Dose-dependent effect”.
In the case of CSCC[C@H](NC(=O)c1ccc(OCC2COc3ccccc3O2)cc1-c1cncc2ccccc12)C(=O)OC(C)C (stereo not given in full), the “growth inhibition (GI)” value is reported as “inactive”.

System: not listed separately
Experiment: as §1
Assay type: functional, Rattus norvegicus
Method in brief: as §2
Work on CSCC[C@H](NC(=O)c1ccc(NC(=O)Cc2csc(N)n2)cc1-c1ccsc1)C(=O)OC(C)C yielded an IC50 of 123 µM.
For CSCC[C@H](NC(=O)c1ccc(OCC2COc3ccccc3O2)cc1-c1cccs1)C(=O)OC(C)C (stereo not given in full), the IC50 was 81 µM.
With CSCC[C@H](NC(=O)c1ccc(NC(=O)Cc2csc(N)n2)cc1-c1cccs1)C(=O)OC(C)C the IC50 was 200 µM.
Molecule CSCC[C@H](NC(=O)c1ccc(OCC2COc3ccccc3O2)cc1-c1cccc2ccccc12)C(=O)OC(C)C (stereo not given in full) has an IC50 of 155 µM.
Molecule CSCC[C@H](NC(=O)c1ccc(NC(=O)Cc2csc(N)n2)cc1-c1ccco1)C(=O)OC(C)C has an IC50 of 110 µM.
In the case of CSCC[C@H](NC(=O)c1ccc(OCC2COc3ccccc3O2)cc1-c1ccco1)C(=O)OC(C)C (stereo not given in full), the IC50 is reported as 99 µM.
With CSCC[C@H](NC(=O)c1ccc(NC(=O)Cc2csc(N)n2)cc1-c1ccoc1)C(=O)OC(C)C the IC50 was 259 µM.
Work on CSCC[C@H](NC(=O)c1ccc(NC(=O)Cc2csc(N)n2)cc1-c1cccc2ccccc12)C(=O)OC(C)C yielded an IC50 of 81 µM.
For CSCC[C@H](NC(=O)c1ccc(NC(=O)Cc2csc(N)n2)cc1-c1cncc2ccccc12)C(=O)OC(C)C, the IC50 was 252 µM.
With CSCC[C@H](NC(=O)c1ccc(OCC2COc3ccccc3O2)cc1-c1ccoc1)C(=O)OC(C)C (stereo not given in full) the IC50 was 61 µM.

Organism: Rattus norvegicus
Experiment: (§3) Inhibition of FTase-mediated RAS prenylation in RASMC after 72 hrs by Western blotting analysis
Method in brief: (§4)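 Rat aortic SMCs incubated 72 h with 25 to 400 µM of test ester or without it, alongside simvastatin 2 µM as positive control. Total cell lysates were prepared and Ras prenylation was assessed by Western blot with anti-Ras antibody (clone RAS10).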
In the case of CSCC[C@H](NC(=O)c1ccc(NC(=O)Cc2csc(N)n2)cc1-c1ccoc1)C(=O)OC(C)C, the inhibition is reported as “Dose-dependent effect”.

System: not listed separately
Experiment: as §3
Set-up: species or system Rattus norvegicus
Method in brief: as §4
For CSCC[C@H](NC(=O)c1ccc(NC(=O)Cc2csc(N)n2)cc1-c1ccoc1)C(=O)OC(C)C, the IC50 was 100 µM.

Organism: Rattus norvegicus
Experiment: Inhibition of FTase-mediated RAS prenylation in RASMC at 2 uM after 72 hrs by Western blotting analysis
Method in brief: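 Rat aortic smooth muscle cells were incubated for 72 h with or without test ester (25–400 µM) or with the HMG-CoA reductase inhibitor simvastatin (2 µM) as positive control. Total cell lysates were then prepared and Ras prenylation was assessed by western blot using an anti-Ras antibody (clone RAS10).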
For CCC(C)(C)C(=O)O[C@H]1C[C@@H](C)C=C2C=C[C@H](C)[C@H](CC[C@@H]3C[C@@H](O)CC(=O)O3)[C@H]21, the inhibition was “Active”.

Biological target: T1, Protein farnesyltransferase
Experiment: Inhibition of recombinant FTase (unknown origin) at 20 uM by spectrofluorimetric analysis relative to control
Assay type: protein-complex assay
Method in brief: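 Fluorescence-based FTase activity assay; free acids screened at a single 20 µM concentration and percent inhibition determined.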
Work on CSCC[C@H](NC(=O)c1ccc(OCC2COc3ccccc3O2)cc1-c1ccoc1)C(=O)O (stereo not given in full) yielded an inhibition of 48.7%.
CSCC[C@H](NC(=O)c1ccc(NC(=O)Cc2csc(N)n2)cc1-c1cccc2ccccc12)C(=O)O gave an inhibition of 90.4%.
Molecule CSCC[C@H](NC(=O)c1ccc(OCC2COc3ccccc3O2)cc1-c1ccco1)C(=O)O (stereo not given in full) has an inhibition of 51.5%.
With CSCC[C@H](NC(=O)c1ccc(NC(=O)Cc2csc(N)n2)cc1-c1ccsc1)C(=O)O the inhibition was 20.9%.
For CSCC[C@H](NC(=O)c1ccc(OCC2COc3ccccc3O2)cc1-c1cccs1)C(=O)O (stereo not given in full), the inhibition was 90%.
Molecule CSCC[C@H](NC(=O)c1ccc(NC(=O)Cc2csc(N)n2)cc1-c1cccs1)C(=O)O has an inhibition of 53.8%.
Work on CSCC[C@H](NC(=O)c1ccc(NC(=O)Cc2csc(N)n2)cc1-c1ccoc1)C(=O)O yielded an inhibition of 98.7%.
Work on CSCC[C@H](NC(=O)c1ccc(OCC2COc3ccccc3O2)cc1-c1cccc2ccccc12)C(=O)O (stereo not given in full) yielded an inhibition of 41.7%.
CSCC[C@H](NC(=O)c1ccc(OCC2COc3ccccc3O2)cc1-c1cncc2ccccc12)C(=O)O (stereo not given in full) gave an inhibition of 14.5%.
Molecule CSCC[C@H](NC(=O)c1ccc(NC(=O)Cc2csc(N)n2)cc1-c1ccco1)C(=O)O has an inhibition of 15.4%.
Molecule CSCC[C@H](NC(=O)c1ccc(NC(=O)Cc2csc(N)n2)cc1-c1cncc2ccccc12)C(=O)O has an inhibition of 0%.
In the case of CSCC[C@H](NC(=O)c1ccc(OCC2COc3ccccc3O2)cc1-c1ccsc1)C(=O)O (stereo not given in full), the inhibition is reported as 96.6%.
